test: Toxicity liver stage against HepG2, at 10uM; assay type: cell-based; parameters: test concentration 10 uM, cell line HepG2-A16-CD81EGFP; settings: human, HepG2-A16-CD81EGFP cells; read-out: INHIBITION
In short: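 Uninfected HepG2-A16-CD81EGFP cells, 3 × 10^3 per well, 1536-well, plated on prespotted compound at 10 μM final, parasite-free screening media added to match infected plates; puromycin 10 μM positive, DMSO 0.5% negative; run in parallel with 48 h PbLuc assay at 37 °C, 5% CO2; viability by CellTiter-Glo luminescence, normalized to controls.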

| Structure (SMILES) | cytotoxicity at 10 µM [%] |
| --- | --- |
| CCC(C)[C@H](N)c1nnc(SCC(=O)Nc2ccc(C)cc2C)o1 (some centres undefined) | -3.32 |
| COc1cccc(CNc2ccc(F)c(Cl)c2)c1O | 4.56 |
| O=C(NCC1CCCO1)C1CCN(Cc2nc(C3CC3)no2)CC1 (centres undefined) | 1.11 |
| CCC1CCCCCN1C(=O)c1nnc2ccccc2c1N (centres undefined) | 7.85 |
| c1ccc(CCCN2CC[C@H](c3nnc(-c4ccccc4)o3)C2)cc1 | 4.77 |
| CC(=O)c1cc2ncc(C(=O)NC3CC3)cc2[nH]1 | -0.0253 |
| CCOCCCNC(=O)c1cn(C(C)(C)C)c2ncccc12 | 2.05 |
| O=S(=O)(Nc1cnc(N2CCCC2)nc1)c1ccc(OC(F)(F)F)cc1 | 2.41 |
| O=C(NC1CC1)C1CCCN(c2cc(-n3cncn3)ncn2)C1 (centres undefined) | 10.1 |
| CNC(=O)[C@@]12CCC3(CCN(S(C)(=O)=O)CC3)[C@@H]1CN(C(C)=O)C2 | -2.07 |
| Cc1ccc(N2CC[C@H]3OCC[C@@]3(C(=O)N3CCCC3)C2)nn1 | 2.46 |
| O=C(Cn1cnc(-c2ccccc2)cc1=O)Nc1ccncc1 | 3.48 |
| Fc1cccc(CN2CCC[C@@H](Cn3nnc(-c4ccccn4)n3)C2)c1 | 3.33 |
| CC(C)N1CCCCC1c1cncc(Cl)n1 (centres undefined) | 8.41 |
| CC(NCC1(N(C)C)CCOCC1)c1ccc(SC(F)F)cc1 (centres undefined) | -0.79 |
| O=C(C1CCOc2ccccc21)N1CCOc2ccc(F)cc21 (centres undefined) | -7.54 |
| CC(C)n1nnnc1-c1ccc(NC(=O)CCC(F)(F)F)cc1F | -2.5 |
| COc1cc(CNc2nc(C(F)(F)F)no2)cc(OC)c1OC | 1.66 |
| CNC(=O)COC(=O)c1cccc(-n2ccc(C(F)(F)F)n2)c1 | -39.5 |
| Cc1cc(NC(=O)CCCn2ccnc2C)nc(C(C)C)n1 | -5.73 |
| CN(Cc1ccc(Cl)cc1)C(=O)Nc1cnn(CC(N)=O)c1 | -17.6 |
| Cc1cc(Nc2ccc3c(c2)CC(=O)N3)nc(C2CC2)n1 | 0.658 |

| Structure (SMILES) | cytotoxicity at 10 µM [%] |
| --- | --- |
| CCc1n[nH]c(C2CN(C(=O)COCC(F)(F)F)CCO2)n1 (centres undefined) | -3.48 |
| CN(Cc1ccc(Br)o1)C(=O)Nc1cccnc1 | -7.91 |
| CC(=O)NCC(=O)NC1CCc2nccn2C1 (centres undefined) | -6.99 |
| O=C(NCc1ccccc1CN1CCC(O)CC1)Nc1ccccc1 | 7.77 |
| O=C(NCc1ccc(F)cc1)NCC1(N2CCOCC2)CCSC1 (centres undefined) | 1.84 |
| Cc1ccc(CN(C)C(=O)CN2CCCCC2Cn2cncn2)o1 (centres undefined) | 0.508 |
| CS(=O)(=O)CCNC1CCCN(Cc2noc(C3CC3)n2)C1 (centres undefined) | -1.38 |
| Cc1ccc(CNc2ccccc2-n2ccc(C)n2)nc1 | 5.7 |
| CC(O)CN1CCN(C(=O)c2cnc(OC(C)C)c(Cl)c2)CC1 (centres undefined) | -19.5 |
| NC(=O)NC(=O)CCN1CCC(C(=O)c2cc(F)ccc2F)CC1 | 9.69 |
| CN(Cc1ccsc1)C(=O)Cn1c(CS(C)(=O)=O)nc2ccccc21 | 6.96 |
| CC1COc2ccccc2N1C(=O)c1ccc(=O)n(C)c1 (centres undefined) | -3.42 |
| OC1CCN(c2cnnc3ccccc23)CC1 | -0.561 |
| O=S(=O)(NCc1ccc(S(=O)(=O)N2CCCC2)s1)c1ccc(Cl)c(Cl)c1 | -41.8 |
| O=S(=O)(CC1CCOCC1)NCc1ncc(-c2ccccc2)o1 | -12.6 |
| CCc1cnc(CNC(=O)N2CCCC(c3ncc[nH]3)C2)s1 (centres undefined) | 8.2 |
| COCCN1CCC(CNC(=O)C2(NC(C)=O)CCCCC2)CC1 | 5.46 |
| CSCCC(NC(=O)c1ccc2ccccc2n1)C(=O)NC(C)C (centres undefined) | 9.3 |
| O=C1CN(c2ccc(CNc3cncc(-n4cccn4)n3)cc2)CCN1 | -13.3 |
| COc1ccc(CS(=O)(=O)CC(=O)NCc2ccccc2F)cc1F | 3.33 |
| NC(=O)c1nc2c(s1)CCN(C(=O)Nc1ccccc1)CC2 | 12.5 |
| O=C([C@@H]1CCCO1)N1CCOCC2(CCN(Cc3cccnc3)C2)C1 (some centres undefined) | -108 |

| Structure (SMILES) | cytotoxicity at 10 µM [%] |
| --- | --- |
| CN1CCN(Cc2cnc3n2CCN(C(=O)c2ccccn2)C3)CC1 | -88.7 |
| O=C(C1CCOCC1)N1CCN(CC2CC2)c2ncccc2C1 | -107 |
| Cc1ccc2c(n1)N(CCN(C)C)CCN(C(=O)c1ccsc1)C2 | -57.3 |
| O=C(c1ccccn1)N1CCC2(CC1)CN(c1cncnc1)C(=O)CO2 | -67 |
| Cc1ccc(CN2CCN(C)c3ncccc3C2)o1 | -79.6 |
| COCC(=O)N1C[C@@H]2OCCN(Cc3c(C)noc3C)[C@@H]2C1 | -0.722 |
| COc1ccc(C(=O)N2CCC(Oc3cccc(C)c3)(C(=O)O)CC2)o1 | 9.24 |
| Cc1cc(C)c2c(N3CCN(CCN4CCOCC4)CC3)ncnc2n1 | 3.04 |
| COCCN(C)C(C(=O)O)c1ccc2ccccc2c1 (centres undefined) | 3.54 |
| FC(F)(F)c1ccnc(N2CCCC(N3CCOCC3)C2)c1 (centres undefined) | -24.7 |
| CCc1cnc(C)nc1NC(C)C(=O)Nc1cc(F)ccc1C (centres undefined) | -0.682 |
| COCC(=O)NCc1cc2n(n1)CCCN(CCCC1CCCC1)C2 | -5.01 |
| CO[C@H]1CN(C(C)C)C[C@@H]1NC(=O)Nc1ccc(C(F)(F)F)cc1 | 2.05 |
| O=C(CCc1cc2n(n1)CCCNC2)NCCCSC1CCCCC1 | -5.52 |
| COc1ccccc1OC1(C(=O)O)CCN(c2ccccn2)CC1 | 4.52 |
| Fc1ccc(-n2cccn2)c(CN2CCCCC2CCn2ccnc2)c1 (centres undefined) | -11.3 |
| CC(C)c1cc(N2CCC3(CCN(C)C3)C2)ncn1 (centres undefined) | -11.8 |
| Cc1nc(CCNC2CCN(Cc3ccccc3)C2)sc1C (centres undefined) | 12.3 |
| COCCn1ccnc1C1CCCN(C(=O)c2cc(F)cc(F)c2)C1 (centres undefined) | 8.86 |
| Cc1nc(O)cc(C2CCCN(C(=O)c3cccc(N(C)C)c3)C2)n1 (centres undefined) | -6.47 |
| COc1cccc([C@@H]2CN(C3CSCCSC3)C[C@H]2C(=O)O)c1 | 2.95 |
| Cc1noc(CC2CCN(Cc3ccc(CCC(C)(C)O)cc3)CC2)n1 | -2.18 |

| Structure (SMILES) | cytotoxicity at 10 µM [%] |
| --- | --- |
| Cn1cc(CN2CCC(CCC(=O)NCc3ccc(F)cc3)CC2)cn1 | -19.5 |
| Cc1n[nH]c(C)c1CCCN(C)Cc1c[nH]nc1-c1ccc(F)cc1 | 3.45 |
| CCOCc1nc2c(c(NC(CC)c3ccnn3C)n1)CCNCC2 (centres undefined) | -5.53 |
| Cc1nc(N2CCC3(CCCN(CCO)C3=O)C2)c2sccc2n1 (centres undefined) | -0.456 |
| CCCc1nccn1-c1ccc(C(O)CN2CCOCC2)cc1 (centres undefined) | 3.43 |
| CN(C)CC1(O)CCN(C(=O)c2cnc(CN3CCCC3)s2)C1 (centres undefined) | 0.245 |
| CN(C)CCCn1ccc(-c2cccc(-c3cncnc3)c2)n1 | 2.51 |
| CCC(CO)N(Cc1ccccn1)C(=O)c1cccc(C#N)c1 (centres undefined) | -3.67 |
| CCn1cc(CNC(=O)CCc2nnc(-c3ccc(C)s3)o2)cn1 | -2.83 |
| COc1ccc2c(c1OC)Cc1c-2nc(N)c(C#N)c1C1CCOC1 (centres undefined) | 28.6 |
| Cc1nnc(CCNC(=O)C2CC(=O)N(C(C)(C)C)C2)s1 (centres undefined) | -3.27 |
| NC(=O)C1CCCN(Cc2ccc(C(=O)Nc3cnns3)cc2)C1 (centres undefined) | 13.7 |
| O=C(NCCc1cnccn1)c1ccc(S(=O)(=O)NC2CCC2)cc1 | 7.63 |
| COc1ccc(OC)c(C2CCN(C(=O)C3CCS(=O)(=O)CC3)C2)c1 (centres undefined) | 1.21 |
| COc1ccc(-n2ccc(C(=O)NCCN3CCCCC3)n2)cc1 | -2.87 |
| COc1c(CNCC(O)c2ccccc2F)c(C(C)C)nn1C (centres undefined) | -8.91 |
| Cc1ccc(C(O)CNC(=O)NCc2c(C)cc(C)[nH]c2=O)cc1 (centres undefined) | -3.9 |
| CC(C)(C)c1n[nH]c(C2CN(C(=O)C3=COCCC3)CCO2)n1 (centres undefined) | -5.74 |
| O=C(NCCN1CCCS1(=O)=O)c1scnc1Cl | -3.67 |
| Cn1cc(-c2nc(C(=O)N3CCCC3Cn3cccn3)cs2)cn1 (centres undefined) | -9.25 |
| CCCc1n[nH]c(C2CN(C(=O)c3ccc(C)[nH]c3=O)CCO2)n1 (centres undefined) | 0.238 |
| CCOc1ccccc1C1=CCN(C(=O)C2CCN(C)C(=O)C2)CC1 (centres undefined) | 2.58 |

| Structure (SMILES) | cytotoxicity at 10 µM [%] |
| --- | --- |
| Cc1ccccc1C1(CNC(=O)NC(C)c2nncn2C)CC1 (centres undefined) | -5.59 |
| COc1cc(CNCc2ccnc(N3CCOCC3)c2)cc(Cl)c1OC | -8.7 |
| Cc1c(F)cc(C(=O)O)cc1S(=O)(=O)Nc1ccc2c(c1)OCCO2 | -1.45 |
| c1ncn(CC2CCCN2Cc2cn3ccsc3n2)n1 (centres undefined) | -10.1 |
| Cc1cc(C(C)C(=O)N2CCCN(Cc3cscn3)CC2)c(C)o1 (centres undefined) | -1.58 |
| COc1ccc(-c2noc(CN3CCc4cncnc4C3)n2)cc1 | -0.215 |
| CC(C)c1ncc2c(n1)CN(Cc1ccc(C(N)=O)cc1)CC2 | -14.2 |
| CCCn1nc2c(cc1=O)CN(CC(=O)Nc1ccncc1)CC2 | -17.8 |
| CCc1ccsc1C(=O)N1CCN(C(=O)CC(F)(F)F)CC1 | -9.88 |
| CN(C)C(=O)CN1CCCC2(CCN(c3ccsc3)C2=O)C1 (centres undefined) | 9.88 |
| Cc1ccc(CNC2CCc3[nH]c(=O)ccc3C2)cc1C (centres undefined) | 0.354 |
| Cc1cccc(CN2C(=O)CC[C@@H]3[C@H]2CCN3Cc2nccn2C)n1 | -81.9 |
| Cc1ccc(N2CC[C@H]3C[C@H](C(=O)NCc4ccco4)O[C@@H]3C2)cc1 | 8.8 |
| CNC(=O)COC1COC2(CCN(Cc3cccnc3OC)CC2)C1 (centres undefined) | 7.61 |
| c1cnc(NC[C@H]2OC[C@@H]3CCN(Cc4cccnc4)C[C@@H]32)nc1 | -3.12 |
| O=C(N1CCCO1)[C@@]12CCO[C@@H]1CCN(Cc1cccs1)C2 | -6.36 |
| COc1cccc(N2CC3(CCN(Cc4nccn4C)C3)CC2=O)c1 (centres undefined) | -83 |
| Cc1cnc(C(=O)N2CC[C@H]3[C@@H]2CCC(=O)N3c2cccnc2)cn1 | -81.9 |
| Cc1cnc(N2CC3(CCN(S(=O)(=O)C4CC4)C3)C2)nc1 | -109 |
| O=C1CO[C@@H]2CN(Cc3ccncc3)C[C@H]2N1Cc1ccncc1 | -85 |
| O=C(Cc1cccnc1)N1C[C@H]2CC[C@@H](C1)N(Cc1ccccc1)C2=O | 7.93 |

Reference: ChEMBL document CHEMBL4513216, “Probing the Open Global Health Chemical Diversity Library for Multistage-Active Starting Points for Next-Generation Antimalarials” (ACS Infect Dis, 2020)
